# Test results taken from ChEMBL document CHEMBL4351018, “Novel phenanthridin-6(5H)-one derivatives as potent and selective BET bromodomain inhibitors: Rational design, synthesis and biological evaluation” (Eur J Med Chem, 2019).
# What was measured:
# [1] = biological target: Bromodomain-containing protein 3 (Homo sapiens) (UniProt Q15059); assay: Binding affinity to BRD3 bromodomain 1 (unknown origin) at 20 uM by Alpha screen assay relative to control
# [2] = biological target: Bromodomain-containing protein 2 (Homo sapiens) (UniProt P25440); assay: Binding affinity to BRD2 bromodomain 2 (unknown origin) at 20 uM by Alpha screen assay relative to control
# Sequence of Bromodomain-containing protein 2 (Homo sapiens) (P25440 whole entry, looked up): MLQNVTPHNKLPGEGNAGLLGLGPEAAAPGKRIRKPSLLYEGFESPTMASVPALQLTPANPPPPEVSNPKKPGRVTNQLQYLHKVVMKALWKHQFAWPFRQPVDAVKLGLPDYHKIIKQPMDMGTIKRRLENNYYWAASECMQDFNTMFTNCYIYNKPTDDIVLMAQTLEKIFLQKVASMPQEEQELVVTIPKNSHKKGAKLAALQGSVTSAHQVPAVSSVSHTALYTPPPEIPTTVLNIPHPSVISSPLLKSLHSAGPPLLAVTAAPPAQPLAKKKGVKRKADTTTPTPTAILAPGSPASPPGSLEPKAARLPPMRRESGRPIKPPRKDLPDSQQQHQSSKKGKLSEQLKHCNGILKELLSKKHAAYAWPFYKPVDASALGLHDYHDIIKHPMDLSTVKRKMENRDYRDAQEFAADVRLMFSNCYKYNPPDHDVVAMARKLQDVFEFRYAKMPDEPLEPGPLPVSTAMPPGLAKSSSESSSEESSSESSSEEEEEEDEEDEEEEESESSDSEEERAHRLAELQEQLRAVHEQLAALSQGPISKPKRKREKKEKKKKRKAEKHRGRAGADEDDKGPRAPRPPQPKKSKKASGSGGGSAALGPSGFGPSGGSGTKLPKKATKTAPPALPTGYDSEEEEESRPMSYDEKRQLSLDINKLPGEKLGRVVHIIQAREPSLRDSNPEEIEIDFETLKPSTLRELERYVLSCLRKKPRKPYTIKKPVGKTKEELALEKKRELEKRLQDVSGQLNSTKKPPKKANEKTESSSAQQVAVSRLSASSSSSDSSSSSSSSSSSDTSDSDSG
# [3] = biological target: Bromodomain-containing protein 4 (Homo sapiens, UniProt O60885); assay: Binding affinity to recombinant human His-tagged BRD4 bromodomain 2 expressed in […] insect cells using biotinylated H4(1 to 21)K5/8/12/16Ac peptide as substrate at 20 uM preincubated for 30 mins followed by substrate addition and measured after 30 mins by Alpha screen assay relative to control
# [4] = biological target: Bromodomain testis-specific protein (Homo sapiens) (UniProt Q58F21); assay: Binding affinity to BRDT bromodomain 1 (unknown origin) at 20 uM by Alpha screen assay relative to control
# A549 [5] = assay: Antiproliferative activity against human A549 cells incubated for 48 hrs by MTT assay; format: functional, cell-based; conditions: A549, 48 h
# Summary of the method: (§1)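 Cells kept in DMEM or RPMI 1640 with 10% FBS at 37 °C, 5% CO2. MTT added for 4 h at 37 °C, formazan dissolved in DMSO, OD read at 570 nm. Survival % taken relative to blank and control wells. Triplicate runs; IC50 from curve fit.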
# PANC-1 = assay: Antiproliferative activity against human PANC1 cells incubated for 48 hrs by MTT assay; format: functional, cell-based; conditions: PANC-1, 48 h; summary of the method: as §1
# A549 [6] = assay: Inhibition of BET in human A549 cells assessed as downregulation of c-Myc protein expression level incubated for 48 hrs by western blot analysis; format: cell-based
# Summary of the method: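 A549 cells seeded at 400000 per well, grown overnight in 10% FBS medium, then given serially diluted compound for 48 h. c-Myc in lysates detected with a mouse monoclonal antibody; GAPDH used as loading control.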
# A549 [7] = assay: Induction of apoptosis in human A549 cells assessed as viable cells at 0.3 uM incubated for 48 hrs by annexin V-FITC/PI double staining based flow cytometric analysis (reference value: 98.2%); format: functional; conditions: A549, 48 h, read-out: Activity
# A549 [8] = assay: Induction of apoptosis in human A549 cells assessed as viable cells at 1.0 uM incubated for 48 hrs by annexin V-FITC/PI double staining based flow cytometric analysis (reference value: 98.2%); format: functional; conditions: A549, 48 h, read-out: Activity
# A549 [9] = assay: Induction of apoptosis in human A549 cells assessed as early apoptotic cells at 1.0 uM incubated for 48 hrs by annexin V-FITC/PI double staining based flow cytometric analysis (reference value: 1.76%); format: functional
# A549 [10] = assay: Induction of apoptosis in human A549 cells assessed as late apoptotic cells at 1.0 uM incubated for 48 hrs by annexin V-FITC/PI double staining based flow cytometric analysis (reference value: 0.039%); format: functional
# A549 [11] = assay: Induction of apoptosis in human A549 cells assessed as late apoptotic cells at 3.0 uM incubated for 48 hrs by annexin V-FITC/PI double staining based flow cytometric analysis (reference value: 0.039%); format: functional
# A549 [12] = assay: Induction of apoptosis in human A549 cells assessed as necrotic cells at 3.0 uM incubated for 48 hrs by annexin V-FITC/PI double staining based flow cytometric analysis (reference value: 0%); format: functional
# A549 [13] = assay: Induction of apoptosis in human A549 cells assessed as viable cells at 5.0 uM incubated for 48 hrs by annexin V-FITC/PI double staining based flow cytometric analysis (reference value: 98.2%); format: functional; conditions: A549, 48 h, read-out: Activity
# A549 [14] = assay: Induction of apoptosis in human A549 cells assessed as late apoptotic cells at 5.0 uM incubated for 48 hrs by annexin V-FITC/PI double staining based flow cytometric analysis (reference value: 0.039%); format: functional
# A549 [15] = assay: Induction of apoptosis in human A549 cells assessed as necrotic cells at 5.0 uM incubated for 48 hrs by annexin V-FITC/PI double staining based flow cytometric analysis (reference value: 0%); format: functional
# A549 [16] = assay: Induction of apoptosis in human A549 cells incubated for 48 hrs by annexin V-FITC/PI double staining based flow cytometric analysis; format: functional, cell-based
# [17] = Metabolic stability in human liver microsomes assessed as half life at 1 uM measured for 0.025 to 2 hrs in presence of betaNADPH by LC-MS/MS analysis; format: ADME, Microsome
# Summary of the method: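 1 μM compound incubated at 37 °C with human liver microsomes (0.5 mg/mL), 1.7 mM β-NADPH and 3.3 mM MgCl2 in 0.1 M phosphate buffer pH 7.4, with DMSO below 0.1%. Remaining parent measured by LC-MS/MS; half-life from concentration-time regression.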
# [18] = AUC (0 to t) in Sprague-Dawley rat at 2.5 mg/kg, iv measured for 0.083 to 24 hrs by LC-MS/MS/MS analysis; format: ADME, organism-based; parameters: time upper 24 hr, dose 2.5 mg/kg, time lower 0.083 hr, route intravenous; conditions: in vivo
# [19] = Cmax in Sprague-Dawley rat at 2.5 mg/kg, iv measured for 0.083 to 24 hrs by LC-MS/MS analysis; format: ADME, organism-based; parameters: dose 2.5 mg/kg, route intravenous; conditions: in vivo
# [20] = AUC (0 to t) in Sprague-Dawley rat at 10 mg/kg, po measured for 0.083 to 24 hrs by LC-MS/MS analysis; format: ADME, organism-based; parameters: time 0.083-24 hr, dose 10 mg/kg, route oral; conditions: in vivo
# [21] = AUC (0 to infinity) in Sprague-Dawley rat at 10 mg/kg, po measured for 0.083 to 24 hrs by LC-MS/MS analysis; format: ADME, organism-based; parameters: dose 10 mg/kg, route oral, time infinity; conditions: in vivo
# [22] = Half life in Sprague-Dawley rat at 10 mg/kg, po measured for 0.083 to 24 hrs by LC-MS/MS analysis; format: ADME, organism-based; conditions: in vivo
# [23] = Tmax in Sprague-Dawley rat at 10 mg/kg, po measured for 0.083 to 24 hrs by LC-MS/MS analysis; format: ADME, organism-based; conditions: in vivo
# [24] = Volume of distribution at steady state in Sprague-Dawley rat at 2.5 mg/kg, iv measured for 0.083 to 24 hrs by LC-MS/MS analysis; format: ADME, organism-based; conditions: in vivo, read-out: Vdss
# [25] = Cmax in Sprague-Dawley rat at 10 mg/kg, po measured for 0.083 to 24 hrs by LC-MS/MS analysis; format: ADME, organism-based; parameters: dose 10 mg/kg, route oral; conditions: in vivo
# A549 [26] = assay: Induction of cell cycle arrest in human A549 cells assessed as accumulation at […] phase at 0.3 uM incubated for 48 hrs by BrdU/PI staining based flow cytometric analysis; format: functional
# Summary of the method: (§2)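 Subconfluent A549 cells exposed 48 h to 0.3–5.0 μM with DMSO vehicle control. Pulse-labelled with 10 μM BrdU for 30 min at 37 °C before harvest. Fixed in 70% ethanol, denatured in 2 M HCl, neutralised, then stained with fluorescein anti-BrdU antibody and propidium iodide. Analysed by flow cytometry with 488 nm excitation.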
# A549 [27] = assay: Induction of cell cycle arrest in human A549 cells assessed as accumulation at […] phase at 1.0 uM incubated for 48 hrs by BrdU/PI staining based flow cytometric analysis; format: functional; summary of the method: as §2
# A549 [28] = assay: Induction of cell cycle arrest in human A549 cells assessed as accumulation at […] phase at 3.0 uM incubated for 48 hrs by BrdU/PI staining based flow cytometric analysis; format: functional; summary of the method: as §2
# A549 [29] = assay: Induction of cell cycle arrest in human A549 cells assessed as accumulation at […] phase at 5.0 uM incubated for 48 hrs by BrdU/PI staining based flow cytometric analysis; format: functional; summary of the method: as §2
# Sequence of Bromodomain-containing protein 3 (Homo sapiens) (Q15059 2-726 limits assumed): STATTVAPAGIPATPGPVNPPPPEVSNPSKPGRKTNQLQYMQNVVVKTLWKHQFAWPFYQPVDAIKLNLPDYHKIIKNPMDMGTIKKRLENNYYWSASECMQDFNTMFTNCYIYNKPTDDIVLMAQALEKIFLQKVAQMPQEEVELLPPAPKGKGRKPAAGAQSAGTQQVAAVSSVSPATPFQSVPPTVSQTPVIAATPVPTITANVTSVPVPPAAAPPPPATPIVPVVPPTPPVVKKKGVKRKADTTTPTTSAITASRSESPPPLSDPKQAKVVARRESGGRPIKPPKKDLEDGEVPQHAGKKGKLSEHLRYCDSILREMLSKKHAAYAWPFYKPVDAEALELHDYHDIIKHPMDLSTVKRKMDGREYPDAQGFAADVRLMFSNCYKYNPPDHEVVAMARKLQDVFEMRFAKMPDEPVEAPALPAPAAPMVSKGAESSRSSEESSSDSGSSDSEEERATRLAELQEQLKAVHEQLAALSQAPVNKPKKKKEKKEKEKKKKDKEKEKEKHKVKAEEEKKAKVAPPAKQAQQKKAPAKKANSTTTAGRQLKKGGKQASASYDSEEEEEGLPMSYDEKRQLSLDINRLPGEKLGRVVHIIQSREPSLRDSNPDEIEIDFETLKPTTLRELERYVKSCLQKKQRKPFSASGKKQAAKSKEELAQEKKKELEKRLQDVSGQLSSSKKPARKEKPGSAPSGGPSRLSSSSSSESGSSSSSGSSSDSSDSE
smiles,measurement,setting,value
COc1ccc(Cl)cc1S(=O)(=O)Nc1ccc2[nH]c(=O)c3ccccc3c2c1,Activity,[1],> 70%
same,Activity,[2],> 70%
same,Activity,[3],> 70%
same,Activity,[4],> 70%
same,IC50,A549 [5],0.75 µM
same,IC50,PANC-1,6.7 µM
same,inhibition,A549 [6],Dose-dependent effect
same,viability at 0.3 µM,A549 [7],69.6%
same,viability at 1 µM,A549 [8],46.1%
same,Activity,A549 [9],47.8%
same,Activity,A549 [10],6.13%
same,Activity,A549 [11],7.11%
same,Activity,A549 [12],0%
same,viability at 5 µM,A549 [13],19.7%
same,Activity,A549 [14],8.25%
same,Activity,A549 [15],0.036%
same,Activity,A549 [16],Dose-dependent effect
same,half-life at 1 µM,[17],4.17 h
same,AUC(0-t),[18],383 ng·h/mL
same,Cmax,[19],96.9 ng/mL
same,AUC(0-t),[20],566 ng·h/mL
same,AUC(0-inf),[21],670 ng·h/mL
same,half-life,[22],3.87 h
same,Tmax,[23],5.33 h
same,Vd,[24],76.7 L/kg
same,Cmax,[25],52.4 ng/mL
same,Activity,A549 [26],60.84%
same,Activity,A549 [27],70.3%
same,Activity,A549 [28],76.42%
same,Activity,A549 [29],81.66%
